Measured values: ChEMBL document CHEMBL1155070, “New endomorphin analogues containing alicyclic beta-amino acids: influence on bioactive conformation and pharmacological profile” (J Med Chem, 2008)

Experiments:
[1] = biological target: Delta-type opioid receptor (Rattus norvegicus, UniProt P33533); experiment: Displacement of [3H]Ile5,6deltorphin-2 from delta opioid receptor in Wistar rat brain
Outline: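 Competition binding on crude male Wistar rat forebrain membranes (0.2-0.5 mg protein/tube) in 50 mM Tris-HCl pH 7.4. Filtration, scintillation counting. Ki from nonlinear fit plus Cheng-Prusoff. Mean ± SEM, ≥3 independent runs in duplicate.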

[2] = (§1) Half life in rat brain membrane homogenate; type: ADME
Rattus norvegicus = species: Rattus norvegicus; experiment: as §1; type: ADME

Chain of Delta-type opioid receptor (P33533 whole entry): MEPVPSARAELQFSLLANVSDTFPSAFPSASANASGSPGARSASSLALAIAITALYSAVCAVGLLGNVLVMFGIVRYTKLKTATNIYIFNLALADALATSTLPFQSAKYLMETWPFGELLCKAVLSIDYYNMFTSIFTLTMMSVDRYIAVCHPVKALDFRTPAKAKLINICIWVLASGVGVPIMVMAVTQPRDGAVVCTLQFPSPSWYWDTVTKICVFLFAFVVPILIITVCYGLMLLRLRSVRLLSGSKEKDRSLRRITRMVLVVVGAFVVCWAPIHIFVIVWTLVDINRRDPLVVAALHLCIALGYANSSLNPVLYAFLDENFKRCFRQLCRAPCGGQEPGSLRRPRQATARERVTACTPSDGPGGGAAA

SMILES | Ki [1] [µM] | half-life [2] [h] | t1/2 (Rattus norvegicus) [h]
NC(=O)[C@H](Cc1ccccc1)NC(=O)[C@H](Cc1ccccc1)NC(=O)[C@@H]1CCC[C@@H]1NC(=O)[C@@H](N)Cc1ccc(O)cc1 | > 10 |  | 
NC(=O)[C@H](Cc1ccccc1)NC(=O)[C@H](Cc1ccccc1)NC(=O)[C@H]1CCC[C@H]1NC(=O)[C@@H](N)Cc1ccc(O)cc1 | 4.8 | > 12 | 
NC(=O)[C@H](Cc1ccccc1)NC(=O)[C@H](Cc1ccccc1)NC(=O)[C@H]1CCCC[C@H]1NC(=O)[C@@H](N)Cc1ccc(O)cc1 | 0.812 | > 12 | 
NC(=O)[C@H](Cc1ccccc1)NC(=O)[C@H](Cc1ccccc1)NC(=O)[C@@H]1CCCC[C@@H]1NC(=O)[C@@H](N)Cc1ccc(O)cc1 | > 10 |  | 
NC(=O)[C@H](Cc1ccccc1)NC(=O)[C@H](Cc1c[nH]c2ccccc12)NC(=O)[C@H]1CCC[C@@H]1NC(=O)[C@@H](N)Cc1ccc(O)cc1 | 3.08 |  | 
NC(=O)[C@H](Cc1ccccc1)NC(=O)[C@H](Cc1ccccc1)NC(=O)[C@@H]1CCCC[C@H]1NC(=O)[C@@H](N)Cc1ccc(O)cc1 | 0.439 |  | 
NC(=O)[C@H](Cc1ccccc1)NC(=O)[C@H](Cc1c[nH]c2ccccc12)NC(=O)[C@@H]1CCCC[C@H]1NC(=O)[C@@H](N)Cc1ccc(O)cc1 | > 10 |  | 
NC(=O)[C@H](Cc1ccccc1)NC(=O)[C@H](Cc1c[nH]c2ccccc12)NC(=O)[C@H]1CCCC[C@H]1NC(=O)[C@@H](N)Cc1ccc(O)cc1 | 2.76 | > 12 | 
NC(=O)[C@H](Cc1ccccc1)NC(=O)[C@H](Cc1ccccc1)NC(=O)[C@H]1CCCC[C@@H]1NC(=O)[C@@H](N)Cc1ccc(O)cc1 | > 10 |  | 
NC(=O)[C@H](Cc1ccccc1)NC(=O)[C@H](Cc1ccccc1)NC(=O)[C@H]1CCC[C@@H]1NC(=O)[C@@H](N)Cc1ccc(O)cc1 | 4.23 |  | 
NC(=O)[C@H](Cc1ccccc1)NC(=O)[C@H](Cc1c[nH]c2ccccc12)NC(=O)[C@H]1CCCC[C@@H]1NC(=O)[C@@H](N)Cc1ccc(O)cc1 | 9.62 |  | 
NC(=O)[C@H](Cc1ccccc1)NC(=O)[C@H](Cc1c[nH]c2ccccc12)NC(=O)[C@@H]1CCCC[C@@H]1NC(=O)[C@@H](N)Cc1ccc(O)cc1 | > 10 |  | 
NC(=O)[C@H](Cc1ccccc1)NC(=O)[C@H](Cc1c[nH]c2ccccc12)NC(=O)[C@@H]1CCC[C@@H]1NC(=O)[C@@H](N)Cc1ccc(O)cc1 | > 10 |  | 
NC(=O)[C@H](Cc1ccccc1)NC(=O)[C@H](Cc1ccccc1)NC(=O)[C@@H]1CCC[C@H]1NC(=O)[C@@H](N)Cc1ccc(O)cc1 | 1.41 |  | 
NC(=O)[C@H](Cc1ccccc1)NC(=O)[C@H](Cc1c[nH]c2ccccc12)NC(=O)[C@H]1CCC[C@H]1NC(=O)[C@@H](N)Cc1ccc(O)cc1 | 1.34 | > 12 | 
NC(=O)[C@H](Cc1ccccc1)NC(=O)[C@H](Cc1c[nH]c2ccccc12)NC(=O)[C@@H]1CCC[C@H]1NC(=O)[C@@H](N)Cc1ccc(O)cc1 | 0.67 |  | 
NC(=O)[C@H](Cc1ccccc1)NC(=O)[C@H](Cc1ccccc1)NC(=O)[C@@H]1CCCN1C(=O)[C@@H](N)Cc1ccc(O)cc1 [ENDOMORPHIN 2] |  |  | 3.8
NC(=O)[C@H](Cc1ccccc1)NC(=O)[C@H](Cc1c[nH]c2ccccc12)NC(=O)[C@@H]1CCCN1C(=O)[C@@H](N)Cc1ccc(O)cc1 [ENDOMORPHIN-1] |  |  | 4.9
